In the library only some 6.4% were active in any assay of this set; here they are far more common.
EBV gp42 block – blocks Epstein-Barr virus glycoprotein 42 binding; inhibition, % (tested at 21.74 µM); Q1HVG2; hit rate 0.42% among 220,000; Fluorescence polarization binding assay, mP read-out; in the data active means inhibition above about 50%
Target sequence (Q1HVG2 whole entry, looked up): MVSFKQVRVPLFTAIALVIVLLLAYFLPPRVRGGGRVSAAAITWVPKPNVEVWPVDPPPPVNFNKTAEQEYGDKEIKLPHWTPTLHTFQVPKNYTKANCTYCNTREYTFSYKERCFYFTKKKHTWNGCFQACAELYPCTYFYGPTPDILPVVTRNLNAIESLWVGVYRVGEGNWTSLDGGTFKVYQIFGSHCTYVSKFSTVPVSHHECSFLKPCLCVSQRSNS
MPTP block – blocks calcium-induced mitochondrial swelling; inhibition, % at 10 µM; hit rate 1.4% among 360,000; isolated mouse mitochondria, Ca2+ swelling absorbance, 30 min; AID 602449;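 active means inhibition of 50% or more, scaled per plate between neutral and stimulator controls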;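 further: 0% = DMSO wells given calcium and 100% = 1 mM EGTA wells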
Tb MetRS inh – Trypanosoma brucei MetRS inhibition. purified T. brucei MetRS, ATP depletion, Kinase-Glo luminescence. inhibition, % at 11.9 µM. hit rate 0.4% among 360,000. AID 624268;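 active means inhibition above a per-plate cutoff of the control wells' mean inhibition plus 3 SD, cut at about 5.5% in these data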;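 further: 0% = DMSO wells median and 100% = median of wells with control inhibitor compound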
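Test system: purified T. brucei MetRS enzyme. Also added: ATP, methionine and E. coli bulk tRNA substrates. Compound: 11.9 µM single point. Schedule: 15 min enzyme-compound preincubation, 2 h reaction, 10 min detection, 25 °C. Signal: luciferase luminescence of residual ATP, Kinase-Glo. Evaluation: percent inhibition versus plate control medians. Controls: DMSO wells, low control.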
NR3A LBD binder – modulators (binders) of human NR3A ligand-binding domain | NR3A LBD differential scanning fluorimetry, Tm shift; 0% = protein alone, 100% = glycine-bound protein | Tm shift relative to glycine control, % at 25 µM | hit rate 2.5% among 340,000 | AID 1259313;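 active means melting temperature shift of at least 10% of the positive control shift, at one fixed dose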
CHOP inhibitor – inhibitors of CHOP induction in ER stress response. CHO-K1 CHOP-promoter luciferase, tunicamycin-induced, 15-18 h. inhibition, % at 10 µM. hit rate 3.8% among 220,000. AID 2732;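 active means compounds that reduced the stress-induced luciferase reporter signal by more than about 70% of percent inhibition, limit read from the data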;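 further: 0% = tunicamycin plus vehicle and 100% = wells without tunicamycin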
WT yeast gro inh – growth inhibition of WT yeast, mitochondrial fusion screen | mitochondrial fusion phenotypic screen, WT strain | inhibition, % at 10 µM | hit rate 2.1% among 190,000; in the data active means inhibition above about 58%; tested in S. cerevisiae
Numbers without * were called inactive; . = no result shown.

SMILES | EBV gp42 block | MPTP block | Tb MetRS inh | NR3A LBD binder | CHOP inhibitor | WT yeast gro inh
O=C(Nc1ccc2c(c1)nc1n2CCN(C2CCCCC2)C1)NC1CCCCC1 | 83* | . | . | . | 4 | -13
COC(=O)Nc1snnc1C | -1 | -2 | -1 | -8 | 39 | 63*
O=C(OCc1ccccc1Cl)c1ccccc1C(=O)c1ccccc1 | 3 | -2 | 1 | -1 | 31 | 2
COc1cccc(CNS(=O)(=O)c2cc(Br)cc3c2N(C(C)=O)C(C)C3)c1 (stereo not drawn) | 5 | -1 | 0 | 12* | 1 | 7
CCC(=O)NC1=C(NC(C)c2ccccc2)C(=O)c2ccccc2C1=O (stereo not drawn) | -9 | -1 | 0 | 1 | 3 | 14
N#CC1=C(N)Oc2cc(O)c(C=Nc3ccccc3)cc2C1c1ccccc1 (stereo not drawn) | -24 | 12 | 0 | -4 | 60 | -9
Cc1cc(CCNC=O)c(C)c2c1oc1ccccc12 | . | 5 | 0 | 13* | . | .
COc1cccc(CN2CCN(C(=O)c3oc4c(F)cccc4c3C)CC2=O)c1 | . | -1 | 0 | 1 | . | .
C/C=C/C(=O)Nc1cccc(C2=NOC3(C2)C[C@@H](C(N)=O)N(C(=O)c2cc([N+](=O)[O-])cc([N+](=O)[O-])c2C)C3)c1 (stereo partly drawn) | -2 | 0 | 0 | -71 | -2 | .
Cc1cccc(C)c1NC(=O)COC(=O)C1CC1 | . | -1 | 0 | -1 | . | .
CC(C)Oc1nc(-c2ccc(Cl)cc2)nc2ccccc12 | -19 | 2 | -1 | 1 | 3 | .
S=C(NCc1ccccc1)NC1CCCc2ccccc21 (stereo not drawn) | 5 | 1 | 0 | -10 | 0 | 72*
O=c1cc(-c2ccc(O)cc2)oc2ccc3ccccc3c12 | . | 8 | 0 | 24* | . | .
COc1cc(/C=N/NC(N)=O)cc(Br)c1OCc1ccc(C)cc1 | -3 | 2 | -1 | -1 | 82* | .
Cc1ccc(Cn2c(CN(C)Cc3ccccc3)nc3c2c(=O)n(C)c(=O)n3C)cc1 | -11 | 1 | 0 | 0 | 56 | 36
CCCCC(O)(CCCC)C(=O)NNc1ccccc1 | 4 | 0 | 0 | -1 | -19 | -3
COCCCn1c(=O)/c(=C/c2ccccc2OC(F)F)s/c1=C(\C#N)C(=O)NCCOC | . | 0 | 0 | 1 | . | .
Cn1c(=O)c2[nH]c(-c3ccccc3)c(O)c2n(C)c1=O | 122* | -2 | 0 | 12* | 16 | -5
O=C1/C(=N\S(=O)(=O)c2cccs2)C([n+]2cccc(Cc3ccccc3)c2)=C([O-])c2ccccc21 | 142* | 2 | -1 | 1 | 65 | .
CCOC(=O)C1=NNC(C(=O)c2ccc(Cl)cc2)C1c1ccc(OC)cc1 (stereo not drawn) | 82* | 1 | -1 | -3 | 56 | 23
COc1ccc2[nH]c(=O)c(-c3nnn(-c4ccccc4)n3)cc2c1 | -6 | -2 | 0 | 0 | -13 | -1
Cc1cc(Cl)c(C)c(S(=O)(=O)N2CCN(CC(=O)N3CCOCC3)CC2)c1Cl | . | 0 | 0 | -1 | . | .
Cn1c(SCC(=O)NNC(=O)c2ccc(Br)cc2)nnc1-c1cccnc1 | 6 | 0 | 0 | -1 | -7 | 2
NS(=O)(=O)c1ccc(NC(=O)/C=C/c2ccc(S(=O)(=O)NCc3ccco3)cc2)cc1 | . | -1 | 0 | 38* | . | .
CCOC(=O)c1c(-c2cccs2)csc1NC(=O)C(C)(C)C | -2 | 1 | 0 | 1 | -6 | 60*
SMILES | EBV gp42 block | MPTP block | Tb MetRS inh | NR3A LBD binder | CHOP inhibitor | WT yeast gro inh
COC(=O)c1cccc(NC(=O)/C=C/c2ccc([N+](=O)[O-])cc2)c1 | -7 | 6 | 0 | -1 | 18 | 3
Cc1ccc(S(=O)(=O)Nc2ccc(C(=O)Nc3ccncc3)cc2)cc1 | -15 | 2 | 0 | -25 | 15 | 8
CN1C2=C(C#N)C(c3ccccc3)(C(F)(F)F)NC(=O)N2c2ccccc21 (stereo not drawn) | -16 | 4 | 0 | 0 | 10 | 1
Cc1cc(-c2ccccc2)nc(N/N=C/c2ccc(O)cc2O)n1 | . | 0 | 0 | 11* | . | .
NS(=O)(=O)c1cccc(NC(=O)CSc2nn(-c3ccccc3)c(=S)s2)c1 | 10 | 10 | 1 | 0 | 20 | -7
O=C(c1cccc(S(=O)(=O)NCc2ccccc2)c1)N1CCN(Cc2ccccc2)CC1 | 0 | 0 | -1 | 15* | 25 | -8
CS(=O)(=O)N(CC(N)=O)Cc1ccc(Cl)cc1 | -9 | 0 | -1 | 4 | 11 | 1
CC1(C)Nc2ccccc2N(CCC(=O)N2CCOCC2)C1=O | -3 | -4 | -1 | 13* | 47 | 0
COC(=O)c1c(NC(=O)CSc2nnnn2-c2ccccc2)sc2c1CCCC2 | -25 | -1 | 0 | 0 | 19 | 1
COCCNC(=O)c1c[nH]c2ccc(S(=O)(=O)N(C)c3ccc(C)c(C)c3)cc2c1=O | . | 0 | -2 | 0 | . | .
Cc1cc2oc(=O)cc(Cn3ncc(Cl)c(Cl)c3=O)c2cc1Cl | -6 | 0 | 1 | 0 | 105* | -1
Cc1ccc(O)c(C2=Nc3ccccc3N=C(c3ccc([N+](=O)[O-])cc3)C2)c1 | -8 | 4 | -1 | -10 | -17 | 9
S=C(NCCC1=CCCCC1)NCc1ccco1 | 4 | -1 | -1 | -1 | -6 | 69*
Cc1cc2[nH]c3c4ccccc4nc(C)c3c2cc1C | . | 14 | 0 | 10* | . | .
COc1ccc(C(=O)/C=C/Nc2ccc([N+](=O)[O-])cc2C)c(OC)c1 | -20 | -1 | 0 | 7 | 4 | 3
O=C(N/N=C/c1ccc(Cl)cc1)c1sccc1OCc1ccc(F)cc1 | -5 | 3 | -1 | 22* | -7 | 4
CC(=O)Nc1ccc(-c2nnc(SCC(=O)n3c4c(c5ccccc53)CCCC4)n2C)cc1 | -13 | 1 | 1 | 0 | 78* | 17
Clc1ccc(-c2cc3ccccc3[nH]2)cc1 | -6 | 37 | 0 | 17* | 95* | 7

Screening data (PubChem BioAssay)
